Assay results collected from several papers.
Lines come from different studies, so protocols differ.
Target: Ephrin type-B receptor 6 (EPHB6, Homo sapiens, UniProt O15197)
Residues used in one study (O15197 32-1021): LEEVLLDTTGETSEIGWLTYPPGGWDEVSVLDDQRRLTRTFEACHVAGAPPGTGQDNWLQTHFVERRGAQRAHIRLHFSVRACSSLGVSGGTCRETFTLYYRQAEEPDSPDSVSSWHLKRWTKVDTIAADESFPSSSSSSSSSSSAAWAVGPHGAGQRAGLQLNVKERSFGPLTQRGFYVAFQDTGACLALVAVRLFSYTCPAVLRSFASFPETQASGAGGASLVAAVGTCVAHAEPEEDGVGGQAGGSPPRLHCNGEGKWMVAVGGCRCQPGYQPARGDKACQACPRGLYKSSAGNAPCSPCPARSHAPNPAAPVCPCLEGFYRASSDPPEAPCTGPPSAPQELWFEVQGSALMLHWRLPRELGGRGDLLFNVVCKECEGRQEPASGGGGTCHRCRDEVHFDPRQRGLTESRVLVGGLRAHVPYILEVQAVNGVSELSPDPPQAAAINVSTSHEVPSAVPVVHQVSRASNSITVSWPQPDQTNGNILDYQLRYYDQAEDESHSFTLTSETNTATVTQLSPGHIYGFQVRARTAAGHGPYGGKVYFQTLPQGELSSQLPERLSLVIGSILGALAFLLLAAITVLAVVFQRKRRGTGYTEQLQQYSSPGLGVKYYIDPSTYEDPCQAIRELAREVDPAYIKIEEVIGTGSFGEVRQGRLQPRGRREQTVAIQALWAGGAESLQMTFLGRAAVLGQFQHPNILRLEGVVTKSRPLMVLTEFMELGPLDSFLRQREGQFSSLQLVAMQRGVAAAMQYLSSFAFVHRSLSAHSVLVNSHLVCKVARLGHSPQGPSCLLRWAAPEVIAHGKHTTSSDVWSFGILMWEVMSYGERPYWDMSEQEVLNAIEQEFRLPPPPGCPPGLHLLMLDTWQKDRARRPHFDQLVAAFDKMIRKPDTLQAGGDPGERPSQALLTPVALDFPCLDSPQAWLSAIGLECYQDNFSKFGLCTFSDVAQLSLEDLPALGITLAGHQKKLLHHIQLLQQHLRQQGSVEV

Structure (SMILES)	effect on	technique	concentration	remaining binding
C[C@@H]1CN(c2cc(-c3n[nH]c4ccc(OC5(C)CC5)cc34)ncn2)C[C@H](C)O1	cell-free assay	competition with immobilised ligand	0.1 µM	91%
F[C@@H]1CCN(c2nccc(-c3cnn4ncccc34)n2)C1	binding	–	1 µM	100%
CN(c1ccnc(CNc2nc(Nc3ccc4c(c3)CC(=O)N4)ncc2C(F)(F)F)n1)S(C)(=O)=O	cell-free assay	competition with immobilised ligand	1 µM	54%
C[C@@H]1CCN(c2nccc(-c3cnn4ncccc34)n2)C1	binding	–	1 µM	93%
O=C(NCCCN1CCOCC1)c1ccc(Nc2ncc(Cl)c(-c3ccc(Cl)s3)n2)cc1	binding	competition with immobilised ligand	1 µM	13%
C[C@H](NC(=O)c1cnc2n1[C@](C)(Cc1ccc(C#N)cc1)C(=O)N2c1cc(Cl)c(F)c(Cl)c1)C(=O)NC1(c2ccccn2)CC1	cell-free assay	competition with immobilised ligand	1 µM	100%
c1cncc(-c2cccc(Nc3nccc(NC4CCCCC4)n3)c2)c1	binding	competition with immobilised ligand	10 µM	1.6%
CC1CCCN1c1nccc(-c2cnn3ncccc23)n1 (stereo not shown)	binding	–	1 µM	82%
O=C(O)[C@@H]1[C@@H](Cn2nnc3ccccc3c2=O)CC[C@H]1C(=O)c1ccc(OCCC2CCOCC2)cc1	cell-free assay	competition with immobilised ligand	1 µM	100%
C[C@@H](c1ccc(-n2cnc3c(N)ncnc32)cc1)N1CCc2nn(C)c(Cc3ccccc3)c2C1=O	binding	competition with immobilised ligand	0.1 µM	51%
CN(c1nccc(-c2cnn3ncccc23)n1)C1CC1	binding	–	1 µM	100%
O=C(NC[C@@H]1[C@H]2CN(C(=O)OCc3cc(C(F)(F)F)cc(C(F)(F)F)c3)C[C@@H]12)c1ccc2[nH]nnc2c1	cell-free assay	competition with immobilised ligand	1 µM	100%
Nc1ncc2c(n1)-c1c([nH]c3ccc(C#CC4CC4)cc13)CCCC2	binding	competition with immobilised ligand	1 µM	84%
O=C(c1ccc(Nc2nccc(-c3cc4ccccc4s3)n2)cc1)N1CCC(N2CCCC2)CC1	binding	competition with immobilised ligand	1 µM	2.5%
N[C@H]1CCN(c2nccc(-c3cnn4ncccc34)n2)C1	binding	–	1 µM	56%
CCN1CCN(Cc2ccc(C(=O)Nc3ccc(C)c(Oc4ccc5c(c4)CC(=O)N5)c3)cc2C(F)(F)F)CC1	binding	competition with immobilised ligand	1 µM	91%
O=C(NCCCN1CCOCC1)c1ccc(Nc2nccc(-c3cc4ccccc4s3)n2)cc1	binding	competition with immobilised ligand	1 µM	18%
CC(=O)N1CCC(c2ccc(C(=O)NC3=NCCN3)cc2C(F)(F)F)CC1	cell-free assay	competition with immobilised ligand	1 µM	100%
COc1cnc(Nc2cccc(S(N)(=O)=O)c2)nc1N1CCN(c2ccccc2)C(=O)C1	binding	competition with immobilised ligand	1 µM	90%
Cc1nc(N2CC[C@@H](O)C2)ncc1-c1cc(C(F)(F)F)cc2[nH]ncc12	binding	competition with immobilised ligand	1 µM	36%
c1cnn2ncc(-c3ccnc(N4CCC45COC5)n3)c2c1	binding	–	1 µM	63%
O=C(NCC1CCOCC1)c1n[nH]cc1NC(=O)c1c(F)cccc1F	binding	competition with immobilised ligand	1 µM	91%
